Test results published in ChEMBL document CHEMBL1129316, “Inhibitors of human immunodeficiency virus type 1 protease containing 2-aminobenzyl-substituted 4-amino-3-hydroxy-5-phenylpentanoic acid: synthesis, activity, and oral bioavailability” (J Med Chem, 1996).
pIC50, pKi: −log10 of the molar value. ≈ marks a conversion by molar mass, not a printed value.

Legend:
[1] = Solubility (phosphate-buffered saline, pH =7.4); assay type: physicochemical; conditions: read-out: S
How it was run: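 About 1 mg of lyophilized amorphous inhibitor in 1 mL PBS (pH 7.4), vortexed 1 min and sonicated 30 min at 37 °C. Filtered, then centrifuged at 100 000 rpm for 30 min. Supernatant run on RP-C18 HPLC (10 mM NH4OAc/CH3CN 50/50, UV 210 nm) and quantified by external standard. Minimum detectable 0.1 µg/mL.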

[2] = Oral Bioavailability was measured as Maximal observed concentration (Cmax) value at dose 125 mg/kg; assay type: ADME, organism-based; parameters: dose 125 mg/kg, route oral; conditions: in vivo
How it was run: (§1)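 Female Balb/c mice, fasted 24 h before and during the study, water ad libitum. Dosed by oral gavage at 125 mg/kg in a liquid formulation. Heparinized whole blood sampled at various times, methanol-extracted, cleaned on sulfobenzyl SPE, then RP-C18 HPLC with UV at 200 nm against an internal standard. Cmax taken as observed; AUC calculated. Detection limit 0.1 µM.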

[3] = test system: Human immunodeficiency virus 1; assay: Antiviral activity against HIV-1, IIIB, in MT-4 Cells; assay type: functional, organism-based; conditions: Human immunodeficiency virus 1, MT4
How it was run: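 HIV-1 strain IIIB-induced cytopathic effect in HTLV-I-transformed MT4 cells. Virus adsorbed to cells at 1 × 10⁶ cells/mL, 37 °C, 1 h. Compounds added postadsorption, final 1 × 10⁵ cells/mL. Inoculum set to kill 90% of cells in 5 days. Mock-infected and compound-only controls run. DMSO ≤0.3%, medium with 10% FBS. Viability read by MTT after 5 days. Mean of repeat determinations.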

[4] = Oral Bioavailability was measured as area-under-curve(AUC) value at dose 125 mg/kg; assay type: ADME, organism-based; conditions: in vivo; how it was run: as §1
[5] = target: Human immunodeficiency virus type 1 protease (Human immunodeficiency virus 1, UniProt Q72874); assay: Binding affinity against HIV-1 protease
How it was run: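 Recombinant HIV-1 PR expressed in E. coli JM105 and purified to homogeneity. Enzyme incubated at 37 °C in 0.1 M MES, 0.37 M NaCl, 4 mM EDTA, pH 6.25, with 280 µM chromogenic nonapeptide substrate (pNph). Initial rates taken from the absorbance decrease at 298 nm. IC50 fitted, then Ki = (IC50 − Et/2)/(1 + S/Km). Mean of two determinations; DMSO ≤5%.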

[6] = Oral Bioavailability was measured as Maximal observed concentration (Cmax) value at dose 125 mg/kg; b = No compound detectable in blood above the detection limit of 0.1 uM; assay type: ADME, organism-based; parameters: dose 125 mg/kg, route oral; conditions: in vivo; how it was run: as §1
[7] = Oral Bioavailability was measured as area-under-curve(AUC) value at dose 125 mg/kg; b = No compound detectable in blood above the detection limit of 0.1 uM; assay type: ADME, organism-based; conditions: in vivo; how it was run: as §1
MT4 [8] = assay: Antiviral Activity against HIV-1, IIIB, in MT-4 Cells; d indicates no activity at 3 uM; assay type: functional, cell-based, Homo sapiens
How it was run: (§2)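 MT4 cells infected with HIV-1 IIIB; virus adsorbed at 1 × 10⁶ cells/mL, 37 °C, 1 h, then plated at 1 × 10⁵ cells/mL with compound added postadsorption. Inoculum set to kill 90% of cells in 5 days. Incubated 5 days; viability of infected and mock-infected cells by MTT, read spectrophotometrically. Medium with 10% FBS; DMSO ≤0.3%. Values given as mean ± SD, n in parentheses.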

MT4 [9] = assay: Antiviral Activity against HIV-1, IIIB, in MT-4 Cells; d indicates no activity at 10 uM; assay type: functional, cell-based, Homo sapiens; how it was run: as §2
[10] = Oral Bioavailability was measured as area-under-curve(AUC) value at dose 125 mg/kg;b = No compound detectable in blood above the detection limit of 0.1 uM; assay type: ADME, organism-based; conditions: in vivo; how it was run: as §1

Row | Compound | solubility [1] [µM] | Cmax [2] [nM] | pIC50 [3] | AUC [4] [µM·h] | pKi [5] | further results
1 | COc1ccc(CN[C@@H](C(=O)NC(C(=O)NCc2nc3ccccc3[nH]2)C(C)C)[C@H](O)[C@H](Cc2ccccc2)NC(=O)OC(C)(C)C)cc1 (stereo partly specified) | 9 (≈ 6.06 µg/mL) | 9100 | 6.29 | 127 | 8.11 | –
2 | COc1ccc(CN[C@@H](C(=O)N[C@H]2c3ccccc3C[C@H]2O)[C@H](O)[C@H](Cc2ccccc2)NC(=O)[C@@H](NC(=O)Nc2cccc(OC)c2OC)C(C)(C)C)cc1 | – | – | 6.27 | – | 7.89 | –
3 | CC(=O)NCc1ccc(CN[C@@H](C(=O)N[C@H]2c3ccccc3C[C@H]2O)[C@H](O)[C@H](Cc2ccccc2)NC(=O)[C@@H](NC(=O)OCc2ccccc2)C(C)(C)C)cc1 | 25.3 (≈ 19.3 µg/mL) | – | 7.00 | – | 8.24 | Cmax [6]: No compound detectable; AUC [7]: No compound detectable
4 | COc1ccc(CN[C@@H](C(=O)N[C@H]2c3ccccc3CC2O)[C@H](O)[C@H](Cc2ccccc2)NC(=O)[C@@H](NC(=O)OCc2ccccc2)C(C)C)cc1 (stereo partly specified) | 2.9 (≈ 2.06 µg/mL) | 12300 | 6.46 | 137 | 8.09 | –
5 | CC(C)(C)OC(=O)N[C@@H](Cc1ccccc1)[C@@H](O)[C@@H](NCc1ccccc1)C(=O)NCc1ccccc1 | < 1 | 400 | – | 0.8 | – | IC50 (MT4 [8]): No activity
6 | CC(C)(C)[C@H](NC(=O)OCc1ccccc1)C(=O)N[C@@H](Cc1ccccc1)[C@@H](O)[C@@H](NCc1ccc(OCCN2CCOCC2)cc1)C(=O)N[C@H]1c2ccccc2C[C@H]1O | 14.5 (≈ 11.9 µg/mL) | – | 7.33 | – | 8.02 | Cmax [6]: No compound detectable; AUC [7]: No compound detectable
7 | COc1ccc(CN[C@@H](C(=O)NC2c3ccccc3C[C@H]2O)[C@H](O)[C@H](Cc2ccccc2)NC(=O)[C@@H](NC(=O)CCc2ccccc2O)C(C)(C)C)cc1 (stereo partly specified) | – | 1800 | 6.80 | 11.8 | 7.89 | –
8 | COc1ccc(CN[C@@H](C(=O)NC2c3ccccc3C[C@H]2O)[C@H](O)[C@H](Cc2ccccc2)NC(=O)[C@@H](NC(=O)CSc2nnc(C)s2)C(C)(C)C)cc1 (stereo partly specified) | 39 (≈ 29.7 µg/mL) | 20000 | 6.75 | 60.3 | 8.10 | –
9 | CC(C)(C)OC(=O)N[C@@H](Cc1ccccc1)[C@@H](O)[C@@H](NCc1ccc(CNC(=O)CCc2nc3ccccc3[nH]2)cc1)C(=O)NCc1ccccc1 | – | – | – | – | – | IC50 (MT4 [8]): No activity
10 | COc1ccc(CN[C@@H](C(=O)N[C@@H]2c3ccccc3C[C@H]2O)[C@H](O)[C@H](Cc2ccccc2)NC(=O)OC(C)(C)C)cc1 | – | – | – | – | 7.19 | IC50 (MT4 [9]): No activity
11 | CC(C)(C)OC(=O)N[C@@H](Cc1ccccc1)[C@@H](O)[C@@H](NCc1ccc(CNC(=O)CCc2nc3ccccc3[nH]2)cc1)C(=O)N[C@H]1c2ccccc2C[C@H]1O | – | – | 5.36 | – | 7.39 | –
12 | CCC(C)C(NC(=O)OCc1ccccc1)C(=O)N[C@@H](Cc1ccccc1)[C@@H](O)[C@@H](NCc1ccc(OC)cc1)C(=O)N[C@@H]1c2ccccc2CC1O (stereo partly specified) | – | – | 5.96 | – | 8.09 | –
13 | CC(C)(C)OC(=O)N[C@@H](Cc1ccccc1)[C@@H](O)[C@@H](NCc1ccc(CNC(=O)Nc2ccccc2)cc1)C(=O)N[C@@H]1c2ccccc2C[C@H]1O | – | – | – | – | 7.48 | IC50 (MT4 [9]): No activity
14 | CCOc1ccc(CN[C@@H](C(=O)N[C@H]2c3ccccc3C[C@H]2O)[C@H](O)[C@H](Cc2ccccc2)NC(=O)[C@@H](NC(=O)OCc2ccccc2)C(C)(C)C)cc1 | < 1 | 4300 | 6.59 | 23.9 | – | –
15 | COc1ccc(CN[C@@H](C(=O)NC2c3ccccc3C[C@H]2O)[C@H](O)[C@H](Cc2ccccc2)NC(=O)[C@@H](NC(=O)CSc2nncn2C)C(C)(C)C)cc1 (stereo partly specified) | 260 (≈ 193 µg/mL) | 700 | 6.72 | 1.6 | 8.24 | –
16 | COc1ccc(CN[C@@H](C(=O)NC(C(=O)NCc2nc3ccccc3[nH]2)c2ccccc2)[C@H](O)[C@H](Cc2ccccc2)NC(=O)OC(C)(C)C)cc1 (stereo partly specified) | – | – | 6.42 | – | 7.96 | –
17 | CC(C)(C)OC(=O)N[C@@H](Cc1ccccc1)[C@@H](O)[C@@H](NCc1ccc(OCCO)cc1)C(=O)NCc1ccccc1 | – | – | – | – | – | IC50 (MT4 [8]): No activity

Row | Compound | solubility [1] [µM] | Cmax [2] [nM] | pIC50 [3] | AUC [4] [µM·h] | pKi [5] | further results
18 | COc1ccc(CN[C@@H](C(=O)N[C@@H]2c3ccccc3C[C@H]2O)[C@H](O)[C@H](Cc2ccccc2)NC(=O)[C@@H](NC(=O)OC(C)(C)C)C(C)(C)C)cc1 | – | – | – | – | 6.68 | IC50 (MT4 [8]): No activity
19 | COc1ccc(CN[C@@H](C(=O)N[C@@H]2c3ccccc3C[C@H]2O)[C@H](O)[C@H](Cc2ccccc2)NC(=O)C(CC(=O)O)NC(=O)OCc2ccccc2)cc1 (stereo partly specified) | – | – | – | – | 7.66 | IC50 (MT4 [8]): No activity
20 | CC(C)(C)OC(=O)N[C@@H](Cc1ccccc1)[C@@H](O)[C@@H](NCc1ccc(CNC(=O)OCc2ccccc2)cc1)C(=O)N[C@H]1c2ccccc2C[C@H]1O | – | – | – | – | – | IC50 (MT4 [9]): No activity
21 | COc1ccc(CN[C@@H](C(=O)N[C@H]2c3ccccc3C[C@H]2O)[C@H](O)[C@H](Cc2ccccc2)NC(=O)[C@@H](NC(=O)CCc2nc3ccccc3[nH]2)C(C)(C)C)cc1 | 12.2 (≈ 9.28 µg/mL) | – | 7.01 | – | 8.03 | Cmax [6]: No compound detectable; AUC [7]: No compound detectable
22 | CC(C)(C)OC(=O)N[C@@H](Cc1ccccc1)[C@@H](O)[C@@H](NCc1ccc(OCCN2CCOCC2)cc1)C(=O)N[C@@H]1c2ccccc2C[C@H]1O | – | – | – | – | 6.89 | IC50 (MT4 [9]): No activity
23 | CC(C)(C)OC(=O)N[C@@H](Cc1ccccc1)[C@@H](O)[C@@H](NCc1ccc(OCCO)cc1)C(=O)N[C@@H]1c2ccccc2C[C@H]1O | – | – | 5.40 | – | 7.10 | –
24 | COc1ccc(CN[C@@H](C(=O)NC2c3ccccc3C[C@H]2O)[C@H](O)[C@H](Cc2ccccc2)NC(=O)[C@@H](NC(=O)CCc2ccc(OC)c(O)c2)C(C)(C)C)cc1 (stereo partly specified) | – | 250 | 7.06 | 0.2 | 8.11 | –
25 | COc1ccc(CN[C@@H](C(=O)NC2c3ccccc3C[C@H]2O)[C@H](O)[C@H](Cc2ccccc2)NC(=O)[C@@H](NC(=O)/C=C/c2ccc(OC)cc2O)C(C)(C)C)cc1 (stereo partly specified) | – | – | 6.62 | – | 7.74 | –
26 | CC(=O)NCc1ccc(CN[C@@H](C(=O)N[C@H]2c3ccccc3C[C@H]2O)[C@H](O)[C@H](Cc2ccccc2)NC(=O)OC(C)(C)C)cc1 | – | – | 5.59 | – | 7.15 | –
27 | CC(C)(C)[C@H](NC(=O)OCc1ccccc1)C(=O)N[C@@H](Cc1ccccc1)[C@@H](O)[C@@H](NCc1ccc(CNC(=O)Nc2ccccc2)cc1)C(=O)N[C@H]1c2ccccc2C[C@H]1O | < 1 | – | 6.76 | – | 8.48 | Cmax [6]: No compound detectable; AUC [10]: No compound detectable
28 | COc1ccc(CN[C@@H](C(=O)N[C@@H]2c3ccccc3C[C@H]2O)[C@H](O)[C@H](Cc2ccccc2)NC(=O)C(CC(N)=O)NC(=O)OCc2ccccc2)cc1 (stereo partly specified) | – | – | 5.85 | – | 7.82 | –
29 | CC(C)(C)[C@H](NC(=O)OCc1ccccc1)C(=O)N[C@@H](Cc1ccccc1)[C@@H](O)[C@@H](NCc1ccc(OCCO)cc1)C(=O)N[C@H]1c2ccccc2C[C@H]1O | 16.5 (≈ 12.4 µg/mL) | 2600 | 6.81 | 5.9 | – | –
30 | COc1ccc(CN[C@@H](C(=O)N[C@H]2c3ccccc3C[C@H]2O)[C@H](O)[C@H](Cc2ccccc2)NC(=O)[C@@H](NC(=O)OCc2ccccc2)C(C)(C)C)cc1 | < 1 | 16500 | 6.60 | 82.5 | 8.02 | –
31 | COc1ccc(CN[C@@H](C(=O)N[C@H](C(=O)NCc2nc3ccccc3[nH]2)C(C)C)[C@H](O)[C@H](Cc2ccccc2)NC(=O)[C@@H](NC(=O)OCc2ccccc2)C(C)(C)C)cc1 | < 1 | 200 | 7.60 | 0.6 | 8.47 | –
32 | CCOc1ccc(CN[C@@H](C(=O)N[C@@H]2c3ccccc3C[C@H]2O)[C@H](O)[C@H](Cc2ccccc2)NC(=O)OC(C)(C)C)cc1 | – | – | – | – | 7.04 | IC50 (MT4 [9]): No activity
33 | COc1ccc(CN[C@@H](C(=O)NC2c3ccccc3C[C@H]2O)[C@H](O)[C@H](Cc2ccccc2)NC(=O)[C@@H](NC(=O)CSc2nnn(C)n2)C(C)(C)C)cc1 (stereo partly specified) | 78 (≈ 58.1 µg/mL) | 2800 | 6.74 | 7.4 | 7.92 | –
